Results: ChEMBL document CHEMBL1759954, “Synthesis of some novel 3-(1-(1-substitutedpiperidin-4-yl)-1H-1,2,3-triazol-4-yl)-5-substituted phenyl-1,2,4-oxadiazoles as antifungal agents” (2011)
Values after ≈ are worked out from the molar mass of the structure shown. Active and inactive are the calls of the source. No cut-off for these calls is given here.

Columns and labels:
Aspergillus flavus [1] = assay: Antifungal activity against Aspergillus flavus; assay type: functional
Summary of the method: (§1)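 In vitro MIC determination by standard agar method, cited from earlier work; fungal strains tested were Candida albicans, Fusarium oxysporum, Aspergillus flavus, Aspergillus niger and Cryptococcus neoformans, with miconazole and fluconazole run as reference standards.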

Candida albicans = assay: Antifungal activity against Candida albicans; assay type: functional; summary of the method: as §1
Cryptococcus neoformans [2] = assay: Antifungal activity against Cryptococcus neoformans up to 200 ug/ml; assay type: functional, organism-based; summary of the method: as §1
Fusarium oxysporum [3] = assay: Antifungal activity against Fusarium oxysporum; assay type: functional; summary of the method: as §1
Aspergillus niger [4] = assay: Antifungal activity against Aspergillus niger up to 200 ug/ml; assay type: functional, organism-based; summary of the method: as §1
Cryptococcus neoformans [5] = assay: Antifungal activity against Cryptococcus neoformans; assay type: functional; summary of the method: as §1
Fusarium oxysporum [6] = assay: Antifungal activity against Fusarium oxysporum up to 200 ug/ml; assay type: functional, organism-based; summary of the method: as §1
Aspergillus niger [7] = assay: Antifungal activity against Aspergillus niger; assay type: functional; summary of the method: as §1
Aspergillus flavus [8] = assay: Antifungal activity against Aspergillus flavus up to 200 ug/ml; assay type: functional, organism-based; summary of the method: as §1

Compound	MIC (Aspergillus flavus [1]) [µg/mL]	MIC (Candida albicans) [µg/mL]	Activity (Cryptococcus neoformans [2])	MIC (Fusarium oxysporum [3]) [µg/mL]	Activity (Aspergillus niger [4])	MIC (Cryptococcus neoformans [5]) [µg/mL]	Activity (Fusarium oxysporum [6])	MIC (Aspergillus niger [7]) [µg/mL]	Activity (Aspergillus flavus [8])
CN1CCC(n2cc(-c3noc(-c4ccccc4)n3)nn2)CC1	30 (≈ 96.7 µM)	50 (≈ 161 µM)	inactive	60 (≈ 193 µM)	inactive				
CC(C)(C)OC(=O)N1CCC(n2cc(-c3noc(-c4ccccc4)n3)nn2)CC1	85 (≈ 214 µM)	80 (≈ 202 µM)				120 (≈ 303 µM)	inactive	100 (≈ 252 µM)	
O=C(c1ccccc1)N1CCC(n2cc(-c3noc(-c4ccccc4)n3)nn2)CC1	65 (≈ 162 µM)	90 (≈ 225 µM)			inactive	100 (≈ 250 µM)	inactive		
c1ccc(CN2CCC(n3cc(-c4noc(-c5ccccc5)n4)nn3)CC2)cc1	50 (≈ 129 µM)	50 (≈ 129 µM)		65 (≈ 168 µM)		70 (≈ 181 µM)		150 (≈ 388 µM)	
CS(=O)(=O)N1CCC(n2cc(-c3noc(-c4ccccc4)n3)nn2)CC1	40 (≈ 107 µM)	50 (≈ 134 µM)		30 (≈ 80.1 µM)		25 (≈ 66.8 µM)		40 (≈ 107 µM)	
Clc1ccc(COC(Cn2ccnc2)c2ccc(Cl)cc2Cl)c(Cl)c1 (stereo not given) [MICONAZOLE]	12.5 (≈ 30 µM)	25 (≈ 60.1 µM)		25 (≈ 60.1 µM)		25 (≈ 60.1 µM)		12.5 (≈ 30 µM)	
CC(=O)N1CCC(n2cc(-c3noc(-c4ccc(Cl)cc4)n3)nn2)CC1	150 (≈ 402 µM)	40 (≈ 107 µM)	inactive	30 (≈ 80.5 µM)				70 (≈ 188 µM)	
CN1CCC(n2cc(-c3noc(-c4ccc(Cl)cc4)n3)nn2)CC1	15 (≈ 43.5 µM)	35 (≈ 102 µM)	inactive	50 (≈ 145 µM)				15 (≈ 43.5 µM)	
CCC(=O)N1CCC(n2cc(-c3noc(-c4ccccc4)n3)nn2)CC1	30 (≈ 85.1 µM)	50 (≈ 142 µM)	inactive	60 (≈ 170 µM)	inactive				
CCN1CCC(n2cc(-c3noc(-c4ccccc4)n3)nn2)CC1	35 (≈ 108 µM)	90 (≈ 277 µM)		100 (≈ 308 µM)		150 (≈ 462 µM)		47.5 (≈ 146 µM)	
O=C(c1ccc(Cl)cc1)N1CCC(n2cc(-c3noc(-c4ccccc4)n3)nn2)CC1	40 (≈ 92 µM)	45 (≈ 103 µM)		40 (≈ 92 µM)		45 (≈ 103 µM)		42.5 (≈ 97.7 µM)	
CS(=O)(=O)N1CCC(n2cc(-c3noc(-c4ccc(Cl)cc4)n3)nn2)CC1	15 (≈ 36.7 µM)	30 (≈ 73.4 µM)		35 (≈ 85.6 µM)		40 (≈ 97.8 µM)		15 (≈ 36.7 µM)	
CCN1CCC(n2cc(-c3noc(-c4ccc(Cl)cc4)n3)nn2)CC1	35 (≈ 97.5 µM)	70 (≈ 195 µM)		80 (≈ 223 µM)		100 (≈ 279 µM)		40 (≈ 111 µM)	
O=C(c1ccccc1)N1CCC(n2cc(-c3noc(-c4ccc(Cl)cc4)n3)nn2)CC1	65 (≈ 149 µM)	75 (≈ 172 µM)		85 (≈ 195 µM)	inactive	100 (≈ 230 µM)			
OC(Cn1cncn1)(Cn1cncn1)c1ccc(F)cc1F [FLUCONAZOLE]	5 (≈ 16.3 µM)	5 (≈ 16.3 µM)		5 (≈ 16.3 µM)		5 (≈ 16.3 µM)		10 (≈ 32.7 µM)	
c1ccc(-c2nc(-c3cn(C4CCNCC4)nn3)no2)cc1	50 (≈ 169 µM)	60 (≈ 202 µM)		100 (≈ 337 µM)		90 (≈ 304 µM)		100 (≈ 337 µM)	
Cc1ccc(S(=O)(=O)N2CCC(n3cc(-c4noc(-c5ccccc5)n4)nn3)CC2)cc1	45 (≈ 99.9 µM)	60 (≈ 133 µM)		70 (≈ 155 µM)		40 (≈ 88.8 µM)		37.5 (≈ 83.2 µM)	
CC(=O)N1CCC(n2cc(-c3noc(-c4ccccc4)n3)nn2)CC1		35 (≈ 103 µM)	inactive	35 (≈ 103 µM)				95 (≈ 281 µM)	inactive
CCC(=O)N1CCC(n2cc(-c3noc(-c4ccc(Cl)cc4)n3)nn2)CC1	30 (≈ 77.6 µM)	35 (≈ 90.5 µM)	inactive	40 (≈ 103 µM)				100 (≈ 259 µM)	
CCCC(=O)N1CCC(n2cc(-c3noc(-c4ccccc4)n3)nn2)CC1	35 (≈ 95.5 µM)	90 (≈ 246 µM)		100 (≈ 273 µM)		150 (≈ 409 µM)		47.5 (≈ 130 µM)	
